This is one part of a sample in which hits are shown more often than they occur.
UPR CHOP act: activators of apoptotic arm of unfolded protein response (CHOP); CHO-CHOP luciferase reporter, UPR activation, luminescence; percent of tunicamycin response over DMSO baseline; activation, % at 10 µM; actives 0.34% (n = 330,000); AID 449763;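 active = at 10 µM dose, activation of 40% or more, normalized to positive control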
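measured by = luciferase luminescence | assay system = CHO-CHOP cells, stable luciferase reporter of PERK-eIF2a-CHOP signalling | amount = 500 reporter cells seeded per well | timing = 6 h compound exposure at 37 °C after overnight seeding | controls = positive tunicamycin 10 µg/mL, negative DMSO alone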
NOD2 RIPK2 PPI: NOD2-RIPK2 protein interaction inhibition | O43353 | CHO BLA complementation NOD2-RIPK2, CCF4 ratio | inhibition, % at 4.98 µM | AID 624267 | actives 0.38% (n = 360,000); in the data active = inhibition above about 21%
TLR4-MyD88 BLA: TLR4-MyD88 interaction inhibition in cells | actives 0.18% (n = 200,000) | inhibition, % at 8.4 µM | O00206+Q99836 | HeLa CL3-4 TLR4/MyD88 BLA complementation, FRET ratio; in the data active = inhibition above about 25%
CHOP inh: blocks CHOP induction under ER stress. CHO-K1 CHOP-promoter luciferase, tunicamycin-induced, 15-18 h. inhibition, % at 10 µM. actives 3.8% (n = 220,000);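 active = compounds that reduced the stress-induced luciferase reporter signal by more than about 70% of percent inhibition, limit read from the data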
TLR9-MyD88 inh: TLR9-MyD88 interaction inhibition | Q9NR96+Q99836 | CHO BLA complementation TLR9-MyD88, CCF4 FRET ratio | inhibition, % at 4.98 µM | actives 0.21% (n = 340,000) | AID 504734;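 active = inhibition above the mean over all tested compounds plus 3 SD, cut at about 21% in these data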
Target sequence (Q99836 whole entry, looked up): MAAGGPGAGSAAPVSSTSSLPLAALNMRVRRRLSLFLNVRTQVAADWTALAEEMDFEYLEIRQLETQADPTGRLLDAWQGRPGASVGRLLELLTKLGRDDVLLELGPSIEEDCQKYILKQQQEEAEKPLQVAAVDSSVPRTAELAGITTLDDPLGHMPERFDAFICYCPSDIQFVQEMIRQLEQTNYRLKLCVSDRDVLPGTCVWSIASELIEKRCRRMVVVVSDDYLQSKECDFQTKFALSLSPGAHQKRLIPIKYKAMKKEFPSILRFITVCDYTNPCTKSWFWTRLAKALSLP
Target sequence (Q9NR96 whole entry, looked up): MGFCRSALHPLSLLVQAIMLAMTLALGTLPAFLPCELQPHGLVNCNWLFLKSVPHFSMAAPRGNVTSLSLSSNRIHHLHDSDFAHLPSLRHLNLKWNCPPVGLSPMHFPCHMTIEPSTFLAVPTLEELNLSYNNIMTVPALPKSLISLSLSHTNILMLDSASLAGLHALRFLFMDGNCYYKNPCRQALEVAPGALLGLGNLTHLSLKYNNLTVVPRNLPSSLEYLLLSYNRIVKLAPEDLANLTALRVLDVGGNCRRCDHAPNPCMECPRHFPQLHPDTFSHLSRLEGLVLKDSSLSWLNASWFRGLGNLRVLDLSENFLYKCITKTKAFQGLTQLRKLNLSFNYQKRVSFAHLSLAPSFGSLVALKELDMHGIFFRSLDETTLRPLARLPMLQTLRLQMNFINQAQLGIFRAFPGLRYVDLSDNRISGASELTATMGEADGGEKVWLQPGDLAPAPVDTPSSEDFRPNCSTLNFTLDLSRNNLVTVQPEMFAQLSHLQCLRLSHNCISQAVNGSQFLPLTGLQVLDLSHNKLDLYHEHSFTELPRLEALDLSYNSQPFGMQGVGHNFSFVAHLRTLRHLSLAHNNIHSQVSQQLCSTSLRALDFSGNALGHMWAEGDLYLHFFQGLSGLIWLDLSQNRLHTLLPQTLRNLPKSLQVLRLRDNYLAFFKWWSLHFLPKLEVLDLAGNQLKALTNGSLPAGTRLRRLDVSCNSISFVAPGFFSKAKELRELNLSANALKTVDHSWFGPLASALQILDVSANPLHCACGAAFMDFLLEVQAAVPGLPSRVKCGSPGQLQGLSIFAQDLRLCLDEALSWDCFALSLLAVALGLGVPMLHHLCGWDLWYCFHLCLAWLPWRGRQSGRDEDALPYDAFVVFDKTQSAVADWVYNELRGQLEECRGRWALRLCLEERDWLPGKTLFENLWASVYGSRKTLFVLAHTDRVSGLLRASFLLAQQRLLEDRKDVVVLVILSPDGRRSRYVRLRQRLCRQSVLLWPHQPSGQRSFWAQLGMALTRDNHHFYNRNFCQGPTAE
UPR XBP1 act: activators of adaptive arm of unfolded protein response (XBP1); CHO-XBP1 luciferase reporter, IRE1-XBP1 UPR activation, luminescence; percent of tunicamycin response, DMSO as zero; activation, % at 20 µM; actives 0.33% (n = 330,000); AID 463104;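 active = versus positive control, 20 µM dose yields 30% or more activation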
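Assay system: IRE1-XBP1 luciferase reporter CHO line. Input: 1000 cells/well. Buffer or medium: F12 with 10% serum. Doses: 20 µM, 1% DMSO. Times: overnight seeding at 37 °C, 6 h compound treatment at 37 °C. Technique: Steady-Glo luciferase glow luminescence, 10 min after reagent addition.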
Of the large screens only hits and unclear results are named; the others gave an inactive call; ! = not active in a repeat.

Nc1ccc(Nc2ccncc2)cc1	none (no result: UPR CHOP act, TLR4-MyD88 BLA, CHOP inh, UPR XBP1 act)
Cc1ccc(S(=O)(=O)Nc2ccc(-c3csc(-c4ccccc4)n3)cc2)cc1	CHOP inh 94
CN(C)S(=O)(=O)c1cccc(C(=O)Nc2cc(S(=O)(=O)N3CCOCC3)ccc2N2CCCC2)c1	none (no result: UPR CHOP act, TLR4-MyD88 BLA, CHOP inh, UPR XBP1 act)
CCN(CC)S(=O)(=O)c1cccc(NC(=O)COC(=O)c2cc(C)oc2C)c1	CHOP inh 72
COc1ccc(Br)cc1/C=N/NC(=O)c1ccc(COc2ccc3c(c2)CCC3)o1	none
Cc1ccccc1NC(=O)c1cc(S(=O)(=O)N2CCCCC2)ccc1N1CCOCC1	none (no result: UPR CHOP act, TLR4-MyD88 BLA, CHOP inh, UPR XBP1 act)
O=C(CS(=O)(=O)c1ccccc1)Nc1nc(-c2ccccc2)cs1	none
COc1ccc(N2CCN(CC(=O)Nc3c(C)cccc3C)CC2)cc1	none (no result: UPR CHOP act, TLR4-MyD88 BLA, CHOP inh, UPR XBP1 act)
COc1cnc(-c2ccccc2)nc1Oc1cccc(C)c1C	CHOP inh 78
Cc1cc(C)cc(OCC(=O)N2N=C(C(F)(F)F)CC2(O)C(C)(C)C)c1 (stereo not given)	CHOP inh 78
Cn1cccc1CN1CCC[C@]2(N[C@H](c3ccc(C(F)(F)F)cc3)[C@@H]3C(=O)N(Cc4ccccc4)C(=O)[C@@H]32)C1=O	none (no result: UPR CHOP act, TLR4-MyD88 BLA, CHOP inh, UPR XBP1 act)
CC1CCCCN1C(=O)c1cc2nc(-c3ccccc3)cc(-c3ccccc3)n2n1 (stereo not given)	CHOP inh 82
CCc1ccc(NC(=O)c2c(C(=O)Nc3ccccc3)sc3nc(C)cc(=O)n23)cc1	CHOP inh 82.4
COc1cccc(-c2nc(NC(C)C)c3ccccc3n2)c1O	none
C[C@H](CO)N1C[C@H](C)[C@H](CN(C)S(=O)(=O)c2ccc(F)cc2)OCc2cnnn2CCCC1=O	none (no result: UPR CHOP act, TLR4-MyD88 BLA, CHOP inh, UPR XBP1 act)
CCOCCCn1c(C)nc2c(c1=O)c1nc3ccccc3nc1n2CCC1=CCCCC1	CHOP inh 95
CS/C(=N\S(=O)(=O)c1ccc(Cl)cc1)c1ccccc1	CHOP inh 77.3
COC(=O)c1ccc2c(=O)n(Cc3ccco3)c(SCC(=O)Nc3ccc(C)c(Cl)c3)nc2c1	UPR XBP1 act 38.4
Cc1cc(C(=O)Nc2sc(C)c(C)c2C#N)c(C)o1	CHOP inh 75.4
Cc1ccc(S(=O)(=O)NC(c2ccccc2)C(C)C(=O)n2nc(C)cc2C)cc1 (stereo not given)	CHOP inh 73
CCOC(=O)CSc1c(-c2cccs2)[nH]c2ccccc12	none
COc1cc2c(cc1NC(=S)Nc1cccc(C(F)(F)F)c1)oc1ccccc12	CHOP inh 71
CCN1CCN(C(=S)Nc2ccc3nc(N4CCN(CC)CC4)cc(C)c3c2)CC1	none
Cc1ccc(CCc2nnc(SCC(=O)Nc3cccc(Cl)c3)n2-c2ccccc2)o1	CHOP inh 85
CC1(C(=O)NS(=O)(=O)c2ccc(Cl)s2)CCN1C(=O)Cc1ccc(Cl)cc1Cl (stereo not given)	none (no result: UPR CHOP act, TLR4-MyD88 BLA, CHOP inh, TLR9-MyD88 inh, UPR XBP1 act)
COc1cc(C)ccc1OCc1cc(C(=O)NC(c2ccccn2)C(F)(F)F)no1 (stereo not given)	none (no result: UPR CHOP act, TLR4-MyD88 BLA, CHOP inh, UPR XBP1 act)
CCC(C)c1c(N)n(S(=O)(=O)c2ccc(C)cc2)oc1=O (stereo not given)	none (no result: UPR CHOP act, TLR4-MyD88 BLA, CHOP inh, UPR XBP1 act)
COc1cccc(C2=Nn3c(nnc3-c3ccccc3O)SC2)c1	none
Cc1cc(-c2csc(N)n2)c(C)n1CCC(C)C	CHOP inh 79
COc1ccccc1N1CCN(C(c2cc3cc(C)ccc3[nH]c2=O)c2nnnn2C2CCCC2)CC1 (stereo not given)	CHOP inh 91
Cc1ccc(S(=O)(=O)N/N=C2/CCCCC2C2CCCCC2)cc1[N+](=O)[O-] (stereo not given)	CHOP inh 79.2
CCc1nnc(NC(=O)c2nc(Cl)ccc2Cl)s1	none (no result: TLR4-MyD88 BLA, CHOP inh)
CCOc1ccc(NS(=O)(=O)c2ccc(NC(=S)NC(=O)CC(C)C)cc2)cc1	CHOP inh 92
CCOc1cc(N2CCOCC2)c(OCC)cc1NC(=O)COC(=O)c1ccc(OC)c([N+](=O)[O-])c1	none (no result: UPR CHOP act, TLR4-MyD88 BLA, CHOP inh, UPR XBP1 act)
COc1ccc(S(=O)(=O)N2CCN(C3CCCCCCC3)CC2)cc1	CHOP inh 74!
Cc1nn(C)cc1-c1csc(N)n1	none
CCOc1ccc(-c2nnc3ccc(SCC(=O)Nc4nc5ccccc5s4)nn23)cc1	CHOP inh 70.1
CC[C@H](C)C1OC(=O)[C@@H](C)[C@@H](CC)NC(=O)[C@H](C)N(C)C(=O)C(C)(C)C(=O)C(C)NC(=O)[C@H](Cc2ccc(OC)cc2)N(C)C(=O)[C@H](C(C)C)N(C)C(=O)CNC(=O)[C@H](CC(C)C)N(C)C(=O)CNC1=O (stereo not given in full)	none (no result: UPR CHOP act, TLR4-MyD88 BLA, CHOP inh, TLR9-MyD88 inh, UPR XBP1 act)
CCOC(=O)NC(=O)CSc1nc2ccccc2[nH]1	none
COc1ccc2[nH]c(C)c(CCN(Cc3cccs3)C(=S)Nc3ccc(F)cc3)c2c1	CHOP inh 78
CC1(C(=O)Nc2cccc3cccnc23)CCN1Cc1csc2ccccc12 (stereo not given)	none (no result: UPR CHOP act, TLR4-MyD88 BLA, CHOP inh, TLR9-MyD88 inh, UPR XBP1 act)
Fc1cccc(Cc2c(C3CCCCC3)nc3ccc(Cl)cn23)c1	none (no result: UPR CHOP act, TLR4-MyD88 BLA, CHOP inh, TLR9-MyD88 inh, UPR XBP1 act)
O=C1CSC2=NCN(c3ccc4c(c3)OCO4)CN12	CHOP inh 94
CC1(C(=O)NS(=O)(=O)c2cccc(F)c2)CCN1C(=O)CCC1CCCC1 (stereo not given)	none (no result: UPR CHOP act, TLR4-MyD88 BLA, CHOP inh, TLR9-MyD88 inh, UPR XBP1 act)
CC1(Cc2ccccc2C#N)C(=O)Nc2ccc(-c3ccccc3)cc21 (stereo not given)	none (no result: UPR CHOP act, TLR4-MyD88 BLA, CHOP inh, TLR9-MyD88 inh, UPR XBP1 act)
Cc1ccc(S(=O)(=O)NC(CC(=O)n2nc(C)cc2C)c2ccccc2)cc1 (stereo not given)	CHOP inh 80
CCOC(=O)C1(C(C)(C)CC)CC(CSc2nc3ccccc3[nH]2)OC1=O (stereo not given)	CHOP inh 75.4
COc1ccc(/C=C2\SC(=O)N(CC(=O)NNC(=O)c3ccccc3O)C2=O)cc1OC	none
O=C(/C=C/c1ccccc1)N1CCC[C@H]1CO	none
CCCCCCOC(=O)Sc1nc2ccccc2o1	CHOP inh 95.1
COCOCCn1cc(CN2CCS(=O)(=O)N(Cc3ccc(-c4ccc(OC)c(OC)c4)cc3)C(CC(C)C)C2=O)nn1 (stereo not given)	none (no result: UPR CHOP act, TLR4-MyD88 BLA, CHOP inh, UPR XBP1 act)
CCOC(=O)C1CCN(C(=O)CSCc2nc(-c3ccc(OCC)cc3)oc2C)CC1	CHOP inh 77
Cc1nnc(SCC(=O)Nc2cc(C(N)=O)cc(C(N)=O)c2)n1-c1ccccc1	none (no result: TLR4-MyD88 BLA, CHOP inh)
O=C(NCc1ccccc1)C1c2ccccc2OCC(=O)N1Cc1ccc2c(c1)OCO2 (stereo not given)	none (no result: UPR CHOP act, TLR4-MyD88 BLA, CHOP inh, TLR9-MyD88 inh, UPR XBP1 act)
COc1cc2c(cc1NC(=O)CN1C(=O)NC3(CCc4ccccc43)C1=O)oc1ccccc12 (stereo not given)	CHOP inh 79

From PubChem
